Assay results taken from ChEMBL document CHEMBL1133533 (J Med Chem, 2000).

Columns and labels:
D(4) dopamine receptor [1] = biological target: T1, D(4) dopamine receptor (Homo sapiens, UniProt P21917); assay: Displacement of [3H]spiperone from human Dopamine receptor D4.4 expressed in CHO cells; assay type: cell-based
T1 sequence (P21917 whole entry): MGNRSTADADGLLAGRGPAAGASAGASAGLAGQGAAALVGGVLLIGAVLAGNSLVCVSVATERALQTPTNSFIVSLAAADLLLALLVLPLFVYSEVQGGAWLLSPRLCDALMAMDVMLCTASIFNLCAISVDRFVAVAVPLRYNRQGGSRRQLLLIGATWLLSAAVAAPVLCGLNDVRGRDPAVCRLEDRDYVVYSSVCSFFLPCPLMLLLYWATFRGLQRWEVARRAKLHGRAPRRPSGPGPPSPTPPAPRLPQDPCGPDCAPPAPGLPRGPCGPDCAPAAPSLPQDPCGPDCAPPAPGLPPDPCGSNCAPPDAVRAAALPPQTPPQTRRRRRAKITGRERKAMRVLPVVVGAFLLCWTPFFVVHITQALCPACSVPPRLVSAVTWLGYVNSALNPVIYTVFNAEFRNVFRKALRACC
How it was run: (§1)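 Membranes from CHO cells stably expressing human D2short, D3 or D4.4 receptor, 5-25 µg protein/tube, competing against [3H]spiperone. Eight concentrations in triplicate, 2-4 independent experiments. Sigmoid nonlinear fit gives IC50, converted to Ki by Cheng-Prusoff; reported as mean ± SEM; Hill slopes fit a one-site model.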

D(2) dopamine receptor [2] = biological target: T2, D(2) dopamine receptor (Homo sapiens, UniProt P14416); assay: Displacement of [3H]spiperone from human Dopamine receptor D2L expressed in CHO cells; assay type: cell-based
D(2) dopamine receptor [3] = biological target: T2, D(2) dopamine receptor; assay: Displacement of [3H]spiperone from human Dopamine receptor D2S expressed in CHO cells; assay type: cell-based; how it was run: as §1
D(1A) dopamine receptor [4] = biological target: T3, D(1A) dopamine receptor (Bos taurus, UniProt Q95136); assay: Displacement of [3H]SCH-23390 from Dopamine receptor D1 of bovine striatal membranes
D(3) dopamine receptor = D(3) dopamine receptor (Homo sapiens, UniProt P35462); assay: Displacement of [3H]spiperone from human Dopamine receptor D3 expressed in CHO cells; assay type: cell-based; how it was run: as §1
D(1A) dopamine receptor [5] = biological target: T3, D(1A) dopamine receptor; assay: Binding affinity against Dopamine receptor D1 from bovine striatal membranes using [3H]SCH-23390 as radioligand
How it was run: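 Bovine striatal membranes, 25 µg protein/tube, competing against [3H]SCH 23390 (Kd 0.27-0.32 nM). Eight concentrations in triplicate, 2-4 independent experiments. Sigmoid nonlinear fit gives IC50, converted to Ki by Cheng-Prusoff; reported as mean ± SEM.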

[6] = biological target: T4, D(4) dopamine receptor (Homo sapiens) (UniProt P21917); assay: (§2) Effective dose was measured by the stimulation of mitogenesis at dopamine D4.2 receptor; assay type: functional
T4 sequence (whole entry): T1 sequence (P21917 whole entry)
How it was run: (§3)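 CHO10001A cells stably expressing human D4.2 receptor, seeded at 10 000 cells/well and grown 75 h in medium with 10% FCS. Cells rinsed with serum-free medium, then given seven concentrations (final 0.001-1000 nM) for 16-18 h. [3H]thymidine 0.25 µCi/well added for 2 h at 37 °C, then filter harvest and counting. Quadruplicates, 6 experiments, normalized mean curve; EC50 from mean curves.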

[7] = biological target: T4, D(4) dopamine receptor (Homo sapiens); assay: Agonistic effect was measured by the stimulation of mitogenesis at dopamine D4.2 receptor; assay type: functional; how it was run: as §3
D(4) dopamine receptor [8] = biological target: T1, D(4) dopamine receptor; assay: as §2; assay type: functional; how it was run: as §3

Chain of D(3) dopamine receptor (P35462 whole entry): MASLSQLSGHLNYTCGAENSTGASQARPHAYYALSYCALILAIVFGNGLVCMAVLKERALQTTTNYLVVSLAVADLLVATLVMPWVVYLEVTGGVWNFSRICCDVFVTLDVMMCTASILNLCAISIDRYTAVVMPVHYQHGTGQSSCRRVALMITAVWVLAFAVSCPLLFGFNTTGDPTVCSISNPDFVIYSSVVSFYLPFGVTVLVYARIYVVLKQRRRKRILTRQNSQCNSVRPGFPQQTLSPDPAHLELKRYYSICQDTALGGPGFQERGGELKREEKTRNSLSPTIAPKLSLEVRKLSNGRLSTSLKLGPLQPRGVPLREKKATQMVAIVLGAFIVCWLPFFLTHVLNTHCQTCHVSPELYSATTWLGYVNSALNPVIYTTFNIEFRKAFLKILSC
T2 sequence (P14416 whole entry): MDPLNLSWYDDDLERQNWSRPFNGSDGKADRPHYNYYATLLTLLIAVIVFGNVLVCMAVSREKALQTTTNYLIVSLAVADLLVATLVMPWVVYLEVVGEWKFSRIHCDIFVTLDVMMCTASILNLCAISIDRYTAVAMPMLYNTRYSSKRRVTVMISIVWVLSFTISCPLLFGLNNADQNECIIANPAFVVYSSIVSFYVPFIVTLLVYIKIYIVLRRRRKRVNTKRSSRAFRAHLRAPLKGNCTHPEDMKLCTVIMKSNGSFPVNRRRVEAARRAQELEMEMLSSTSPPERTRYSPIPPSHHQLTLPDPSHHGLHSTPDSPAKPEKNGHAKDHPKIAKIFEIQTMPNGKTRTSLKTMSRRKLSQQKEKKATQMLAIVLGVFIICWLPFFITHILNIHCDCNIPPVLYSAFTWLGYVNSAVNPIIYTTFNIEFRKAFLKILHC
T3 sequence (Q95136 whole entry): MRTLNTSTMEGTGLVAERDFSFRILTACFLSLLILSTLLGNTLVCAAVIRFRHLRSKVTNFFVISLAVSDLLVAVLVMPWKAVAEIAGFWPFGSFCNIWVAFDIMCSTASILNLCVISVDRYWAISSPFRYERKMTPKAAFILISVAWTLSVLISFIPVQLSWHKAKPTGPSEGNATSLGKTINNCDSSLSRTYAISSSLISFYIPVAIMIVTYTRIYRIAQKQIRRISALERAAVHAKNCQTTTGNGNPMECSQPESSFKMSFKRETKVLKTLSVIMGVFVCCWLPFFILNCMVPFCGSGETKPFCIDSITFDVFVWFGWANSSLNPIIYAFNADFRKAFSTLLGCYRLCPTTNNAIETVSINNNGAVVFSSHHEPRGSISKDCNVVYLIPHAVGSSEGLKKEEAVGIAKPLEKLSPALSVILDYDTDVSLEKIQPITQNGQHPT

SMILES | Ki (D(4) dopamine receptor [1]) [µM] | Ki (D(2) dopamine receptor [2]) [µM] | Ki (D(2) dopamine receptor [3]) [µM] | Ki (D(1A) dopamine receptor [4]) [µM] | Ki (D(3) dopamine receptor) [µM] | Ki (D(1A) dopamine receptor [5]) [µM] | ED50 [6] [µM] | Effect [7] [%] | EC50 (D(4) dopamine receptor [8]) [µM]
N#Cc1ccc2[nH]c(CN3CCN(c4ccccc4Cl)CC3)cc2c1 | 0.0014 | 2.3 | 0.95 | 7.5 | 1.7 |  |  |  | 
N#Cc1ccc2[nH]c(CN3CCN(c4ccc(Cl)c(Cl)c4)CC3)cc2c1 | 0.0075 | 43 | 36 |  | 20 | 11 |  |  | 
N#Cc1ccc2[nH]c(CN3CCN(c4ccccc4)CC3)cc2c1 | 0.00052 | 3.1 | 0.29 | 13 | 1.7 |  | 0.0015 | 35 | 
N#Cc1ccc2[nH]cc(CN3CCN(c4ccc(F)cc4)CC3)c2c1 | 0.11 | 2.4 | 1.8 | 0.49 | 5.2 |  |  |  | 
N#Cc1ccc2cc(CN3CCN(c4ccc(Cl)c(Cl)c4)CC3)[nH]c2c1 | 0.009 | 2 | 1.4 |  | 33 | 0.88 |  |  | 
N#Cc1ccc2[nH]cc(CN3CCN(c4ccc(Cl)cc4)CC3)c2c1 | 0.029 | 4.3 | 2.6 | 0.55 | 6.4 |  |  |  | 
N#Cc1ccc2[nH]cc(CN3CCN(c4ccccc4)CC3)c2c1 | 0.05 | 34 | 3.5 | 3 | 4.4 |  |  |  | 
N#Cc1ccc2[nH]c(CN3CCN(c4ccc(Cl)cc4)CC3)cc2c1 | 0.0021 | 7.9 | 7.6 |  | 13 | 5.3 |  |  | 
N#Cc1ccc2cc(CN3CCN(c4ccccc4Cl)CC3)[nH]c2c1 | 0.0034 |  |  |  | 0.92 | 1.9 |  |  | 
N#Cc1ccc2[nH]cc(CN3CCN(c4ccccc4Cl)CC3)c2c1 | 0.017 | 1.4 | 0.54 | 0.51 | 0.55 |  |  |  | 
N#Cc1ccc2[nH]c(CN3CCN(c4ccc(F)cc4)CC3)cc2c1 | 0.001 | 28 | 19 |  | 15 | 8.6 |  | 30 | 0.0094
N#Cc1ccc2cc(CN3CCN(c4ccccc4)CC3)[nH]c2c1 | 0.0036 | 5.6 | 2.5 |  | 3.1 | 5.3 |  |  | 
N#Cc1ccc2[nH]cc(CN3CCN(c4ccc(Cl)c(Cl)c4)CC3)c2c1 | 0.022 | 0.79 | 0.48 | 0.45 | 0.87 |  |  |  | 
